TRPC4 PAM = allosteric potentiators of mouse TRPC4 channel; Q9QUQ5; HEK293 TRPC4beta/mu-opioid, DAMGO EC20, Fluo-4 Ca2+ flux; hits give high values; B-score at 10 µM; hit rate 0.42% among 310,000; AID 2227;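 active means B-score of calcium response area above 5 SD of library B-scores, with initial fluorescence ratio within 5 SD of library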
TRPC4 block = inhibitors of mouse TRPC4 channel; Q9QUQ5; HEK293 TRPC4beta/mu-opioid, DAMGO-evoked Fluo4 calcium flux; hits give low values; B-score at 10 µM; hit rate 0.39% among 300,000; AID 2247;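 active means B-score over 3 SD under the library average, no early fluorescence shift, positive overall ratio signal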
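Test system – stable TRPC4beta/mu-opioid receptor HEK293 cells · Probe or stimulus – DAMGO, a submaximal dose followed by a maximal one · Dosing – one concentration per compound · Signal – Fluo4 calcium fluorescence by kinetic imaging, 5 s 1 Hz baseline · Evaluation – per-well B score of integrated baseline-normalized Fluo4 ratio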
TRPC6 act = mouse TRPC6 channel activation; AID 2550; hit rate 0.13% among 310,000; Q61143; B-score at 10 µM; HEK293-TRPC6 membrane potential dye fluorescence; hits give high values;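 active means B-score of the integrated fluorescence ratio above library mean plus 3 SD, and starting fluorescence ratio within library mean plus 5 SD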;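 further: higher score means more depolarization so channel activation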
Kir21 block = inhibitors of mouse Kir2.1 inward-rectifier potassium channel; P35561; HEK293-Kir2.1, FluxOR thallium flux fluorescence; hits give low values; B-score at 10 µM; hit rate 0.85% among 310,000; AID 1672;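 active means fluorescence ratio B-score at or below minus 3 SD of library scores, with starting-brightness B-score within 2 SD, cut at about -4.2 in these data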;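 further: channel flux triggered by added potassium and thallium sulfate stimulus; B-score of peak minus minimum fluorescence over baseline after thallium stimulus; more negative B-score means stronger Kir2.1 block with less thallium influx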
Target sequence (P35561 whole entry, looked up): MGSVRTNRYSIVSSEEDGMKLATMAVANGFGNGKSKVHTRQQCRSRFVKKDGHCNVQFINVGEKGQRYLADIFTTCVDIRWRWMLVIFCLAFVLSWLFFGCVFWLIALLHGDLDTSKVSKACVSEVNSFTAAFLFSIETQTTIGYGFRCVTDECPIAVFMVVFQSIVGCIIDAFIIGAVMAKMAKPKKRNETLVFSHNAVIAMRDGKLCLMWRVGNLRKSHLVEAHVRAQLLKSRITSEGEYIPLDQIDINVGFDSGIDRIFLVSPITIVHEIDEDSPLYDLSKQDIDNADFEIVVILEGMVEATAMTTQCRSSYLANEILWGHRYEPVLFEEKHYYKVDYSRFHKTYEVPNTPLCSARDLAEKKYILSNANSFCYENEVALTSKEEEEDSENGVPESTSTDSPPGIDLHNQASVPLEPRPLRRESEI
TRPC6 inhibitor = mouse TRPC6 channel inhibition. hit rate 1.1% among 310,000. HEK293-TRPC6, membrane potential dye, ACh-evoked depolarization; hits give low values. B-score at 10 µM. AID 2553. Q61143;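 active means B-score under library mean minus 3 SD, initial fluorescence not abnormally high, positive integrated signal ratio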;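 further: B-score derived from integrated fluorescence ratio over the kinetic read; more negative B-score means stronger inhibition of depolarization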
TRPC4 agonist = activators of mouse TRPC4 channel | Q9QUQ5 | HEK293 TRPC4beta/mu-opioid, Fluo4 calcium fluorescence; hits give high values | B-score at 10 µM | hit rate 0.49% among 310,000;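 active means B-score above 5 SD of library B-scores, and initial fluorescence ratio not above library mean plus 5 SD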;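 further: positive B-score marks a calcium rise read as TRPC4 activation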
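Assay system: HEK293 stable line with TRPC4beta plus mu-opioid receptor; schedule: 45 min room-temperature Fluo4 loading, 110 s read; technique: kinetic Fluo4 calcium fluorescence; evaluation: integrated baseline-normalised fluorescence ratio, converted to per-well B score; controls: buffer (low) and maximal DAMGO (high)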
TRPC4 sel inh 2 = mouse TRPC4 off-target activity of TRPC6 inhibitors, second screen | shares compounds with TRPC6 inhibitor | HEK293 TRPC4/MOR, membrane potential dye fluorescence; channel activated by saturating DAMGO dose | inhibition, % at 10 µM | hit rate 42% among 920 | AID 2776;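 active means compounds whose fluorescence signal differed from control wells by over 3 SD, either direction, in both duplicate plates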
TRPC4 spec = mouse TRPC4 off-target activity of TRPC6 inhibitors. shares compounds with TRPC6 inhibitor. HEK293 TRPC4/mu-opioid, membrane potential fluorescence. activity change, negative = inhibition, % at 10 µM. hit rate 61% among 920. AID 2777;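 active means rise or fall in signal beyond 3 SD of buffer-only wells in both replicate plates, either sign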;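 further: integrated kinetic ratio of fluorescence range over baseline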
HEK293 MPD ctr 2-1 = second check of TRPC6 inhibitor effects in parental HEK293 cells; parental HEK293 membrane potential dye fluorescence; maximal acetylcholine challenge after compound addition; signal change vs control, % at 10 µM; hit rate 31% among 920; shares compounds with TRPC6 inhibitor;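 active means membrane potential signal moving either way by over 3 SD of the maximum-effect control, in both duplicate plates, meaning non-specific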
HEK293 MPD ctr-1 = counter-screen for TRPC6 inhibitors: effect in parental HEK293 cells. shares compounds with TRPC6 inhibitor. parental HEK293 membrane potential dye fluorescence. membrane potential signal change, % at 10 µM. hit rate 60% among 920. AID 2780;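 active means membrane potential signal shifting up or down by more than 3 SD of buffer-only wells, on both duplicate plates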
HEK293 MPD ctr-2 = counter-screen for TRPC6 modulators: effect in parental HEK293 cells. shares compounds with TRPC6 inhibitor. membrane potential dye fluorescence. membrane potential signal change, % at 10 µM. hit rate 51% among 2,400;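 active means membrane potential signal moves up or down beyond 5 SD from buffer-only wells, on both duplicate plates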
HEK293 MPD ctr 2-2 = second counter-screen for TRPC6 modulators: effect in parental HEK293 cells; inhibition, % at 10 µM; shares compounds with TRPC6 inhibitor; AID 488926; hit rate 14% among 2,400; membrane potential dye fluorescence; after compound, maximal acetylcholine stimulation;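 active means membrane potential signal drops by more than 5 SD from the mean control signal, in both duplicate plates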
TRPC4/MOR mod = tests whether TRPC6 modulators also affect mouse TRPC4; shares compounds with TRPC6 inhibitor; HEK293 TRPC4/mu-opioid, membrane potential fluorescence; percent change from control (negative = decrease, positive = increase), % at 10 µM; hit rate 69% among 2,400;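 active means membrane potential signal moved up or down beyond 5 SD of buffer control wells, in both duplicate plates, actives on both sides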
TRPC4 ctr inh 2 = mouse TRPC4 off-target activity of TRPC6 modulators, second screen; shares compounds with TRPC6 inhibitor; HEK293 TRPC4/mu-opioid, membrane potential dye fluorescence; stimulated with maximal-effect DAMGO; inhibition, % at 10 µM; hit rate 55% among 2,400; AID 488928;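 active means drop in membrane potential signal beyond 5 SD of the control wells in both duplicate plates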;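 further: TRPC4 counter screen for TRPC6 hits run under conditions tuned for TRPC6 not TRPC4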
TRPC6 inh conf = confirmation of mouse TRPC6 inhibitors; inhibition, % at 10 µM; HEK293-TRPC6, membrane potential dye, ACh-evoked depolarization; hit rate 43% among 3,300; shares compounds with TRPC6 inhibitor;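 active means fluorescence ratio falls more than 5 SD below the full-stimulation control mean, in both duplicate runs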;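 further: integrated fluorescence ratio of peak minus minimum over baseline after agonist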
TRPC6 act conf = mouse TRPC6 activator confirmation. HEK293-TRPC6 membrane potential dye fluorescence, FDSS. AID 488961. hit rate 11% among 2,800. activation, % at 10 µM. shares compounds with TRPC6 inhibitor;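 active means ratio signal rise beyond 5 SD above unstimulated control wells' mean, seen in both duplicate runs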
A number is an active result. Shown are actives, neighbours in structure and some others; about 2.9% of the full set was active somewhere.

How did CCOC(=O)C1=C(O)c2ccccc2C(=O)/C1=C\c1ccc(CC)cc1 do in these assays?
TRPC4 PAM: inactive; TRPC4 block: inactive; TRPC6 act: 14.8; Kir21 block: inactive; TRPC6 inhibitor: inactive; TRPC4 agonist: inactive; HEK293 MPD ctr-2: 551.5%; HEK293 MPD ctr 2-2: inactive; TRPC4/MOR mod: 129.5%; TRPC4 ctr inh 2: inactive; TRPC6 inh conf: inactive; TRPC6 act conf: 182.0%

How did O=C(c1cccs1)N1CCCC(c2nc3c(nnn3Cc3ccccc3Cl)c(=O)[nH]2)C1 (stereo unspecified) do in these assays?
TRPC4 PAM: inactive; TRPC4 block: inactive; TRPC6 act: inactive; Kir21 block: inactive; TRPC6 inhibitor: inactive; TRPC4 agonist: inactive

What do the screens show for `S=C(NC1CCCCC1)N1CCN(C2CCCCC2)CC1`?
TRPC4 PAM: inactive; TRPC4 block: inactive; TRPC6 act: inactive; Kir21 block: inactive; TRPC6 inhibitor: inactive; TRPC4 agonist: inactive

What do the screens show for `COc1ccc(N/C(=N/c2nc(C)cc(C)n2)NC(=O)c2ccccc2)cc1`?
TRPC4 PAM: inactive; TRPC4 block: inactive; TRPC6 act: inactive; Kir21 block: inactive; TRPC6 inhibitor: inactive; TRPC4 agonist: inactive

What do the screens show for `CCOC(=O)c1nnn2c1nc(N1CCN(C)CC1)c1ccccc12`?
TRPC4 PAM: inactive; TRPC4 block: inactive; TRPC6 act: inactive; Kir21 block: inactive; TRPC6 inhibitor: -8.43; TRPC4 agonist: inactive; HEK293 MPD ctr-2: -238.5%; HEK293 MPD ctr 2-2: 73.5%; TRPC4/MOR mod: -42.0%; TRPC4 ctr inh 2: 53.0%; TRPC6 inh conf: 61.0%; TRPC6 act conf: inactive

Results for NCC(O)COCCC12CC3CC(CC(C3)C1)C2 (stereo unspecified) ?
TRPC4 PAM: inactive; TRPC4 block: inactive; TRPC6 act: inactive; Kir21 block: inactive; TRPC6 inhibitor: inactive; TRPC4 agonist: inactive

How did O=[N+]([O-])c1ccc(C[n+]2cccc3c4ccccc4ccc32)cc1 do in these assays?
TRPC4 PAM: inactive; TRPC4 block: inactive; TRPC6 act: inactive; Kir21 block: inactive; TRPC6 inhibitor: -6; TRPC4 agonist: inactive; HEK293 MPD ctr-2: -434%; HEK293 MPD ctr 2-2: inactive; TRPC4/MOR mod: -61%; TRPC4 ctr inh 2: 64%; TRPC6 inh conf: 51%; TRPC6 act conf: inactive

How did CN(C)CCCNC1CS(=O)(=O)CC1O (stereo unspecified) do in these assays?
TRPC4 PAM: inactive; TRPC4 block: inactive; TRPC6 act: inactive; Kir21 block: inactive; TRPC6 inhibitor: -7.2; TRPC4 agonist: inactive; TRPC4 sel inh 2: inactive; TRPC4 spec: inactive; HEK293 MPD ctr 2-1: inactive; HEK293 MPD ctr-1: inactive; TRPC6 inh conf: inactive; TRPC6 act conf: inactive

Results for CCOc1cc(CNCc2ccccc2)ccc1OCc1ccc(Cl)cc1 ?
TRPC4 PAM: inactive; TRPC4 block: inactive; TRPC6 act: inactive; Kir21 block: inactive; TRPC6 inhibitor: inactive; TRPC4 agonist: inactive

What do the screens show for `CCc1nnc(NC(=O)CSc2nnc(-c3ccccc3OC)n2-c2ccccc2)s1`?
TRPC4 PAM: inactive; TRPC4 block: inactive; TRPC6 act: 12; Kir21 block: inactive; TRPC6 inhibitor: inactive; TRPC4 agonist: inactive; HEK293 MPD ctr-2: 182.5%; HEK293 MPD ctr 2-2: inactive; TRPC4/MOR mod: 40.5%; TRPC4 ctr inh 2: inactive; TRPC6 inh conf: inactive; TRPC6 act conf: 54.5%

How did Cc1ccc(O)c(O)c1 do in these assays?
TRPC4 PAM: inactive; TRPC4 block: inactive; TRPC6 act: inactive; Kir21 block: inactive; TRPC6 inhibitor: inactive; TRPC4 agonist: inactive

Results for N#C/C(=C/c1ccc(N2CCOCC2)o1)c1ccc(Br)cc1 ?
TRPC4 PAM: inactive; TRPC4 block: inactive; TRPC6 act: 25; Kir21 block: inactive; TRPC6 inhibitor: inactive; TRPC4 agonist: inactive; HEK293 MPD ctr-2: 568%; HEK293 MPD ctr 2-2: inactive; TRPC4/MOR mod: 152%; TRPC4 ctr inh 2: inactive; TRPC6 inh conf: inactive; TRPC6 act conf: 116%

What do the screens show for `CN(C)CC/C=C1/c2cc(F)ccc2Sc2ccc(Cl)cc21`?
TRPC4 PAM: inactive; TRPC4 block: inactive; TRPC6 act: inactive; Kir21 block: -8.5; TRPC6 inhibitor: -5.3; TRPC4 agonist: inactive; HEK293 MPD ctr-2: inactive; HEK293 MPD ctr 2-2: inactive; TRPC4/MOR mod: 9.5%; TRPC4 ctr inh 2: 58%; TRPC6 inh conf: inactive; TRPC6 act conf: inactive

What do the screens show for `O=C(CCN=C1NS(=O)(=O)c2ccccc21)N1CCc2ccccc2C1`?
TRPC4 PAM: inactive; TRPC4 block: inactive; TRPC6 act: inactive; Kir21 block: inactive; TRPC6 inhibitor: inactive; TRPC4 agonist: inactive

What do the screens show for `CCc1nnc(NC(=O)C2CCCN(S(=O)(=O)c3ccc(OC)cc3)C2)s1` (stereo unspecified)?
TRPC4 PAM: inactive; TRPC4 block: inactive; TRPC6 act: inactive; Kir21 block: inactive; TRPC6 inhibitor: inactive; TRPC4 agonist: inactive
